The values that follow come from ChEMBL document CHEMBL1138022, “Structurally simplified macrolactone analogues of halichondrin B” (Bioorg Med Chem Lett, 2004).

Assay [1] concerns P388. The assay can be described thus: Fold resistance calculated as the inhibition concentration ratio between retrovirally transformed P388/VMDRC.04 and parental P388 cells. It is filed as functional. In short, it runs like this:
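P-glycoprotein-mediated efflux assessed in murine P388/VMDRC.04, a retrovirally transformed multidrug-resistant subline of P388/S leukemia cells, alongside parental P388 cells. Growth inhibition IC50 was measured in each line. Fold resistance is the IC50 ratio of P388/VMDRC.04 to parental P388.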

The test system of assay [2] is U-937. The assay can be described thus: In vitro inhibitory concentration required to inhibit the growth of U937 cells was determined by mitotic block reversibility assay. It counts as functional. Particulars: Homo sapiens. The procedure, abridged:
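Reversibility assay in human histiocytic lymphoma U937 cells. After drug washout, flow cytometry scored whether a complete mitotic block was still maintained 10 h later.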

Assay [3] has as its system DLD-1. The assay can be described thus: In vitro inhibitory concentration required to inhibit the growth of DLD-1 cells under continuous exposure conditions for 3-4 days. It is filed as functional, cell-based. Particulars: Homo sapiens. The procedure, abridged: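 Human colon cancer DLD-1 cells were exposed to compound continuously for 3–4 days and growth inhibition was measured. IC50 is given ± SEM, with n the number of experiments.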

SMILES strings stand for the structures.

Turning to `C=C1C[C@@H]2CC[C@@]34C[C@@H]5O[C@@H]6C(O[C@H]7CC[C@H](CC(=O)O[C@@H]8[C@@H](OC)[C@H](CCC(=O)C(F)(F)F)O[C@H]8C[C@H]8O[C@@H](CC[C@@H]1O2)C[C@@H](C)C8=C)O[C@@H]7[C@@H]6O3)[C@H]5O4`, the FR in assay [1] is given as 4.5. In assay [2], this compound yielded an IC99 of 0.03 µM. In assay [3], this compound showed an IC50 of 0.67 nM.
As for `C=C1C2C[C@@H]3O[C@H](C[C@@H](O)CO)[C@H](OC)[C@H]3OC(=O)C[C@H]3CC[C@@H]4OC5[C@H]6O[C@H]7C[C@](CC[C@H]8CC(=C)[C@H](CC[C@@H](C[C@H]1C)O2)O8)(OC6[C@H]4O3)O[C@H]57`, the FR in assay [1] was 9.3. In assay [2], this compound showed an IC99 of 0.02 µM. In assay [3], this compound registered an IC50 of 0.67 nM.
Regarding `C=C1C[C@@H]2CC[C@@]34C[C@@H]5O[C@@H]6C(O[C@H]7CC[C@H](CC(=O)O[C@@H]8[C@@H](OC)[C@@H](C[C@H](O)CO)O[C@H]8C[C@H]8O[C@@H](CC[C@@H]1O2)C[C@@H](C)C8=C)O[C@@H]7[C@@H]6O3)[C@H]5O4`, the FR in assay [1] was 6.2. The same compound gave an IC99 in assay [2] of 0.015 µM. This compound also came in with an IC50 in assay [3] of 0.67 nM.
For `C=C1C[C@@H]2CC[C@@]34C[C@@H]5O[C@@H]6C(O[C@H]7CC[C@H](CC(=O)O[C@@H]8[C@@H](OC)[C@H](C[C@@H](O)CC(O)CO)O[C@H]8C[C@H]8O[C@@H](CC[C@@H]1O2)C[C@@H](C)C8=C)O[C@@H]7[C@@H]6O3)[C@H]5O4` (some centres not stated) the same measures were 15, 0.03 µM and 1.9 nM.
